Laboratory results taken from ChEMBL document CHEMBL5375970, “Discovery of Potent and Selective WDR5 Proteolysis Targeting Chimeras as Potential Therapeutics for Pancreatic Cancer” (J Med Chem, 2023).
Activity calls are given as the source filed them.

Experiments:
[1] = target: WD repeat-containing protein 5 (Homo sapiens, UniProt P61964); experiment: Binding affinity to full-length N-terminal His-tagged WDR5 (unknown origin) expressed in Escherichia coli BL21 (DE3) cells assessed as dissociation constant by isothermal titration calorimetry
In short: (§1)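 Inverse ITC was run with His-tagged VCB (pVHL54–213 co-expressed with EloB1–104 and EloC1–112) and E. coli BL21(DE3)-expressed WDR5, both purified by HisTrap and Superdex 200 gel filtration. Titrations were VCB into ligand, VCB into the ligand–WDR5 complex, and WDR5 into ligand. Three independent replicates were done, reported as mean ± SD, and the first injection was excluded from fitting.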

[2] = Binding affinity to His-tagged VCB/full-length N-terminal His-tagged WDR5 (unknown origin) expressed in Escherichia coli BL21 (DE3) cells assessed as dissociation constant by isothermal titration calorimetry; set-up: species or system Homo sapiens; in short: as §1
[3] = target: T1, von Hippel-Lindau disease tumor suppressor/WD repeat-containing protein 5 (Homo sapiens, UniProt P61964+P40337); experiment: PROTAC activity at VHL/WDR5 in human MIA PaCa-2 cells assessed as degradation of WDR5 protein incubated for 18 hrs by Western blotting analysis; type: cell-based
In short: (§2)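 Five PDAC lines (MIA PaCa-2 in DMEM; BxPC-3, HPAF-II, Panc10.05 and PANC-1 in RPMI 1640; all with 10% FBS) given DMSO or compound over a concentration range up to 50 μM for 18 h. Lysates immunoblotted for WDR5 against tubulin. For MIA PaCa-2, DC50 and Dmax were fitted from 4 independent experiments.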

[4] = target: T1, von Hippel-Lindau disease tumor suppressor/WD repeat-containing protein 5; experiment: PROTAC activity at VHL/WDR5 in human BXPC-3 cells assessed as degradation of WDR5 protein incubated for 18 hrs by Western blotting analysis; type: cell-based; in short: as §2
[5] = target: T1, von Hippel-Lindau disease tumor suppressor/WD repeat-containing protein 5; experiment: PROTAC activity at VHL/WDR5 in human HPAF-II cells assessed as degradation of WDR5 protein incubated for 18 hrs by Western blotting analysis; type: cell-based; in short: as §2
[6] = target: T1, von Hippel-Lindau disease tumor suppressor/WD repeat-containing protein 5; experiment: PROTAC activity at VHL/WDR5 in human Panc1005 cells assessed as degradation of WDR5 protein incubated for 18 hrs by Western blotting analysis; type: cell-based; in short: as §2
[7] = target: T1, von Hippel-Lindau disease tumor suppressor/WD repeat-containing protein 5; experiment: PROTAC activity at VHL/WDR5 in human PANC-1 cells assessed as degradation of WDR5 protein incubated for 18 hrs by Western blotting analysis; type: cell-based; in short: as §2
[8] = target: T1, von Hippel-Lindau disease tumor suppressor/WD repeat-containing protein 5; experiment: PROTAC activity at VHL/WDR5 in human MIA PaCa-2 cells assessed as hook effect upto 50 uM incubated for 18 hrs by Western blotting analysis; type: cell-based; in short: as §2
[9] = target: T1, von Hippel-Lindau disease tumor suppressor/WD repeat-containing protein 5; experiment: PROTAC activity at VHL/WDR5 in human BXPC-3 cells assessed as hook effect upto 50 uM incubated for 18 hrs by Western blotting analysis; type: cell-based; in short: as §2
[10] = target: T1, von Hippel-Lindau disease tumor suppressor/WD repeat-containing protein 5; experiment: PROTAC activity at VHL/WDR5 in human HPAF-II cells assessed as hook effect upto 50 uM incubated for 18 hrs by Western blotting analysis; type: cell-based; in short: as §2
[11] = target: T1, von Hippel-Lindau disease tumor suppressor/WD repeat-containing protein 5; experiment: PROTAC activity at VHL/WDR5 in human Panc1005 cells assessed as hook effect upto 50 uM incubated for 18 hrs by Western blotting analysis; type: cell-based; in short: as §2
[12] = target: T1, von Hippel-Lindau disease tumor suppressor/WD repeat-containing protein 5; experiment: PROTAC activity at VHL/WDR5 in human PANC-1 cells assessed as hook effect upto 50 uM incubated for 18 hrs by Western blotting analysis; type: cell-based; in short: as §2
[13] = target: T1, von Hippel-Lindau disease tumor suppressor/WD repeat-containing protein 5; experiment: PROTAC activity at VHL/WDR5 in human MIA PaCa-2 cells assessed as decrease in WDR5 protein by measuring degradation concentration incubated for 18 hrs by Western blotting analysis; type: cell-based
In short: (§3)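 MIA PaCa-2 cells were grown in DMEM with 10% FBS and treated with a concentration series for 18 h. Total lysates were Western blotted for WDR5 against a tubulin loading control using fluorescent secondary antibodies. DC50 and Dmax were fitted from 4 independent experiments.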

[14] = target: T1, von Hippel-Lindau disease tumor suppressor/WD repeat-containing protein 5; experiment: PROTAC activity at VHL/WDR5 in human MIA PaCa-2 cells assessed as maximal degradation of WDR5 protein incubated for 18 hrs by Western blotting analysis relative to control; type: cell-based; in short: as §3
[15] = target: T1, von Hippel-Lindau disease tumor suppressor/WD repeat-containing protein 5; experiment: PROTAC activity at VHL/WDR5 in human MIA PaCa-2 cells assessed as degradation of WDR5 protein at 0.1 uM by Western blotting analysis; type: cell-based; conditions: TDE = time-dependent effect
In short: (§4)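 Time course: MIA PaCa-2 cells given DMSO or 0.1 μM compound and harvested at the indicated times. Lysates immunoblotted for WDR5, with tubulin as loading control. Representative of at least two independent experiments.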

[16] = target: T1, von Hippel-Lindau disease tumor suppressor/WD repeat-containing protein 5; experiment: PROTAC activity at VHL/WDR5 in human MIA PaCa-2 cells assessed as degradation of WDR5 protein at 0.1 uM incubated for 2 hrs by Western blotting analysis; type: cell-based; in short: as §4
[17] = target: T1, von Hippel-Lindau disease tumor suppressor/WD repeat-containing protein 5; experiment: PROTAC activity at VHL/WDR5 in human MIA PaCa-2 cells assessed as maximal degradation of WDR5 protein at 0.1 uM incubated for 24 hrs by Western blotting analysis; type: cell-based; in short: as §4
[18] = target: T1, von Hippel-Lindau disease tumor suppressor/WD repeat-containing protein 5; experiment: PROTAC activity at VHL/WDR5 in human MIA PaCa-2 cells assessed as degradation of WDR5 protein at 0.5 uM incubated for 4 hrs in presence of carfilzomib by Western blotting analysis; type: cell-based
In short: (§5)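 Rescue: MIA PaCa-2 cells pretreated for 2 h with 0.4 μM carfilzomib or with OICR-9429 at several concentrations, then given DMSO or 0.5 μM compound for a further 4 h. WDR5 immunoblotted against tubulin. Representative of at least two experiments.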

[19] = target: T1, von Hippel-Lindau disease tumor suppressor/WD repeat-containing protein 5; experiment: PROTAC activity at VHL/WDR5 in human MIA PaCa-2 cells assessed as degradation of WDR5 protein at 0.5 uM incubated for 4 hrs in presence of OICR-9429 by Western blotting analysis; type: cell-based; in short: as §5
[20] = target: T1, von Hippel-Lindau disease tumor suppressor/WD repeat-containing protein 5; experiment: PROTAC activity at VHL/WDR5 in human MIA PaCa-2 cells assessed as degradation of WDR5 protein at 1.5 uM incubated for 2 hrs by Western blotting analysis; type: cell-based
In short: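 MIA PaCa-2 cells given DMSO or 1.5 μM compound for 2 h. Lysates prepared for proteomics were checked by WDR5 immunoblot.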

[21] = target: T1, von Hippel-Lindau disease tumor suppressor/WD repeat-containing protein 5; experiment: PROTAC activity at VHL/WDR5 in human MIA PaCa-2 cells assessed as degradation of WDR5 protein at 1.5 uM incubated for 2 hrs by TMT-labeled mass spectrometry based quantitative proteomics assay; type: cell-based
In short: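 TMT proteomics: MIA PaCa-2 cells given DMSO or 1.5 μM compound (2 h in the figure legend, 2.5 h in the methods). Cells lysed in 8 M urea pH 8.0, reduced with DTT, alkylated with iodoacetamide, then digested with LysC/trypsin overnight at 37 °C. Peptides TMT10plex-labelled and analyzed by MS. Cutoffs P < 0.01 and log2 fold change > 0.5, three biological replicates.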

MIA PaCa-2 = experiment: Growth inhibition of human MIA PaCa-2 cells incubated for 6 days by MTS assay; type: functional; conditions: MIA PaCa-2, 144 h, time 6 day
In short: (§6)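 MTS read-out. PDAC cells seeded at 500 or 1000 per well and exposed to a compound concentration series for 6 days, with medium plus fresh compound replaced every 2 days. MTS incubated 0.5–2 h, absorbance read at 490 nm. Growth normalized to DMSO. Three independent experiments, mean ± SEM; GI50 by nonlinear regression.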

BXPC-3 = experiment: Growth inhibition of human BXPC-3 cells incubated for 6 days by MTS assay; type: functional; conditions: BXPC-3, 144 h, time 6 day; in short: as §6
HPAF-II = experiment: Growth inhibition of human HPAF-II cells incubated for 6 days by MTS assay; type: functional; conditions: 144 h, time 6 day; in short: as §6
Panc1005 = experiment: Growth inhibition of human Panc1005 cells incubated for 6 days by MTS assay; type: functional; conditions: Panc1005, 144 h, time 6 day; in short: as §6
PANC-1 = experiment: Growth inhibition of human PANC-1 cells incubated for 6 days by MTS assay; type: functional; conditions: PANC-1, 144 h, time 6 day; in short: as §6
[22] = Cmax in Swiss albino mouse at 75 mg/kg,ip administration measured for 0.5 hrs by LC-MS/MS analysis; type: ADME, organism-based; set-up: time 0.5 hrs, dose 75 mg/kg, route ip; conditions: in vivo
In short: (§7)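 Six male Swiss albino mice were each given one intraperitoneal dose of a solution formulation at 75 mg/kg. […] Plasma was quantified by LC–MS/MS (LLOQ 5.03 ng/mL), values are means of three mice per time point, and PK was derived by nonlinear regression.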

[23] = AUC (0 to last) in Swiss albino mouse at 75 mg/kg,ip administration measured for 0.5 to 12 hrs by LC-MS/MS analysis; type: ADME, organism-based; set-up: time upper 12 hrs, dose 75 mg/kg, time lower 0.5 hrs, route ip; conditions: in vivo; in short: as §7
[24] = Drug distribution in Swiss albino mouse plasma at 75 mg/kg,ip administration measured for 4 hrs by LC-MS/MS analysis; type: ADME, organism-based; in short: as §7
[25] = Drug distribution in Swiss albino mouse plasma at 75 mg/kg,ip administration measured for 12 hrs by LC-MS/MS analysis; type: ADME, organism-based; in short: as §7
[26] = Toxicity in Swiss albino mouse assessed as clinical signs of toxicity at 75 mg/kg,ip observed after 0.5 to 12 hrs; type: organism-based; conditions: in vivo, time 0.5-12 hrs
In short: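 Six male Swiss albino mice were given one intraperitoneal dose of a solution formulation at 75 mg/kg and observed for clinical signs during the 12 h PK sampling period (0.5–12 h).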

Q: For `Cc1ncsc1-c1ccc(CNC(=O)[C@@H]2C[C@@H](O)CN2C(=O)[C@@H](NC(=O)CNC(=O)c2ccc(F)c(-c3ccc(N4C[C@@H](C)N(C)[C@@H](C)C4)c(NC(=O)c4c[nH]c(=O)cc4C(F)(F)F)c3)c2)C(C)(C)C)cc1`, which Kd [1] is on record?
A: 0.122 µM

Q: And the Kd [2]?
A: 0.232 µM

Q: What about the Activity [3] of the same compound?
A: Dose-Dependent Effect

Q: And the Activity [4]?
A: Dose-Dependent Effect

Q: What about the Activity [5] of the same compound?
A: Dose-Dependent Effect

Q: What about the Activity [6] of the same compound?
A: Dose-Dependent Effect

Q: And the Activity [7]?
A: Dose-Dependent Effect

Q: And the Activity [8]?
A: inactive

Q: And the Activity [9]?
A: inactive

Q: What about the Activity [10] of the same compound?
A: inactive

Q: And the Activity [11]?
A: inactive

Q: What about the Activity [12] of the same compound?
A: inactive

Q: What about the DC50 [13] of the same compound?
A: 0.092 µM

Q: What about the Emax [14] of the same compound?
A: 73%

Q: And the Activity [15]?
A: Tde

Q: And the Activity [16]?
A: Active

Q: What about the Activity [17] of the same compound?
A: Active

Q: What about the Activity [18] of the same compound?
A: inactive

Q: And the Activity [19]?
A: Active

Q: What about the Activity [20] of the same compound?
A: Active

Q: What about the Activity [21] of the same compound?
A: Active

Q: And the GI50 (MIA PaCa-2)?
A: 5.7 µM

Q: And the GI50 (BXPC-3)?
A: 4 µM

Q: And the GI50 (HPAF-II)?
A: 9.2 µM

Q: What about the GI50 (Panc1005) of the same compound?
A: 14.3 µM

Q: What about the GI50 (PANC-1) of the same compound?
A: 32.7 µM

Q: And the Cmax [22]?
A: 5000 nM

Q: And the AUC(0-t) [23]?
A: 7300 ng·h/mL

Q: And the concentration at 4 h [24]?
A: 1000 nM

Q: What about the concentration at 12 h [25] of the same compound?
A: > 100 nM

Q: What about the Activity [26] of the same compound?
A: Non-Toxic
